Laboratory results: ChEMBL document CHEMBL4000255, “Discovery and Assessment of Atropisomers of (±)-Lesinurad” (ACS Med Chem Lett, 2017)
Values joined by “and” are separate entries in the source; they are usually repeats but may differ in a detail not shown here. Equal values may be shown once.

How the values were obtained:
CYP2C9 [1] = target: T1, CYP2C9 (Homo sapiens, UniProt P11712); assay: Drug metabolism in human liver microsomes assessed as CYP2C9-mediated metabolism by measuring compound half life at 10 pmol/ml preincubated for 10 mins followed by NADPH addition measured after 10 mins by LC-MS/MS analysis; format: ADME
Cytochrome P450 2C9 [2] = target: T2, Cytochrome P450 2C9 (Homo sapiens, UniProt P11712); assay: Drug metabolism in human liver microsomes assessed as CYP2C9-mediated metabolism by measuring compound intrinsic clearance at 10 pmol/ml preincubated for 10 mins followed by NADPH addition measured after 10 mins by LC-MS/MS analysis; format: ADME
CYP2C9 [3] = target: T1, CYP2C9; assay: Drug metabolism in human liver microsomes assessed as CYP2C9-mediated metabolism by measuring parent compound remaining at 10 pmol/ml after 60 mins in presence of NADPH by LC-MS/MS analysis; format: ADME; conditions: read-out: Stability
CYP2C9 [4] = target: T1, CYP2C9; assay: Drug metabolism in human liver microsomes assessed as CYP2C9-mediated metabolism by measuring parent compound remaining at 10 pmol/ml after 60 mins in absence of NADPH by LC-MS/MS analysis; format: ADME; conditions: read-out: Stability
[5] = target: Voltage-gated inwardly rectifying potassium channel KCNH2 (Homo sapiens, UniProt Q12809); assay: Inhibition of human ERG
Cytochrome P450 2D6 = Cytochrome P450 2D6 (Homo sapiens, UniProt P10635); assay: Inhibition of CYP2D6 (unknown origin); format: ADME
Cytochrome P450 2C9 [6] = target: T2, Cytochrome P450 2C9; assay: Inhibition of CYP2C9 (unknown origin); format: ADME
Cytochrome P450 3A4 = Cytochrome P450 3A4 (Homo sapiens, UniProt P08684); assay: Inhibition of CYP3A4 (unknown origin); format: ADME
Cytochrome P450 2C19 = Cytochrome P450 2C19 (Homo sapiens, UniProt P33261); assay: Inhibition of CYP2C19 (unknown origin); format: ADME
Cytochrome P450 1A2 = target: T3, Cytochrome P450 1A2 (Homo sapiens, UniProt P05177); assay: Inhibition of CYP1A2 (unknown origin); format: ADME
T3 sequence (P05177 whole entry): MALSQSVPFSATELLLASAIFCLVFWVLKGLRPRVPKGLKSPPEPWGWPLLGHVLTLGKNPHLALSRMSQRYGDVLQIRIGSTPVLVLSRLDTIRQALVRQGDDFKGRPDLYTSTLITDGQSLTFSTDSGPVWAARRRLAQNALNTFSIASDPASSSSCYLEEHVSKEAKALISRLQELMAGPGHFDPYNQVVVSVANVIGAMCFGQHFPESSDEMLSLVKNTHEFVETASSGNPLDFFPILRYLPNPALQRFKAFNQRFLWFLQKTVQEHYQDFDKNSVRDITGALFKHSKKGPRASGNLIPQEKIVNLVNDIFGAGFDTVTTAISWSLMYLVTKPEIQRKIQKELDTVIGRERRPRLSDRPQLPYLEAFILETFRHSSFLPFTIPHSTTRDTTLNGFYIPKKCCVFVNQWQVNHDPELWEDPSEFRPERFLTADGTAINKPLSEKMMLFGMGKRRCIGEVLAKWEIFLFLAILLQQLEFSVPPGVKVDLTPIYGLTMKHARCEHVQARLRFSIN

[7] = Stability of the compound in solid state assessed as compound purity after 80 days; format: physicochemical; conditions: 1920 h
[8] = Stability of the compound in solid state assessed as racemization after 80 days; format: physicochemical; conditions: 1920 h
[9] = Stability of the compound in ethanol at 37 degC for 4 days; format: physicochemical; conditions: 96 h
[10] = Stability of the compound in DMSO at 80 degC for 4 days; format: physicochemical; conditions: 96 h
Plasma [11] = assay: Stability in human plasma at 37 degC up to 2 hrs; format: ADME, cell-free
Plasma [12] = assay: Stability in Sprague-Dawley rat plasma at 37 degC up to 2 hrs; format: ADME, cell-free
[13] = Apparent permeability from apical to basolateral side in MDCK cells expressing MDR1; format: ADME, cell-based, Canis lupus familiaris; conditions: dog
[14] = Apparent permeability from basolateral to apical side in MDCK cells expressing MDR1; format: ADME, cell-based, Canis lupus familiaris; conditions: dog
Plasma [15] = assay: Drug metabolism in Sprague-Dawley rat plasma assessed as (+)-Lesinurad formation at 2 mg/kg, iv administered as single bolus dose by LC-MS/MS analysis; format: ADME, organism-based; conditions: in vivo
Plasma [16] = assay: Drug metabolism in Sprague-Dawley rat plasma assessed as (+)-Lesinurad formation at 10 mg/kg, po administered as single dose via gavage by LC-MS/MS analysis; format: ADME, organism-based; conditions: in vivo
Plasma [17] = assay: Drug metabolism in Sprague-Dawley rat plasma assessed as (-)-Lesinurad formation at 2 mg/kg, iv administered as single bolus dose by LC-MS/MS analysis; format: ADME, organism-based; conditions: in vivo
Plasma [18] = assay: Drug metabolism in Sprague-Dawley rat plasma assessed as (-)-Lesinurad formation at 10 mg/kg, po administered as single dose via gavage by LC-MS/MS analysis; format: ADME, organism-based; conditions: in vivo
[19] = Drug metabolism in cynomolgus monkey assessed as (-)-Lesinurad level in urine at 2 mg/kg, iv administered as single bolus dose measured at 24 hrs post dose by LC-MS/MS analysis; format: ADME, organism-based, Macaca fascicularis; conditions: in vivo
Method in brief: (§1)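 Male cynomolgus monkeys received a single 2 mg/kg IV or 10 mg/kg PO dose. Plasma and urine were collected over time periods, and the two atropisomers were quantified separately. Urine values are the mean concentration over 0-24 h. Data are mean±SD, n=3.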

[20] = Drug metabolism in cynomolgus monkey assessed as (+)-Lesinurad level in urine at 2 mg/kg, iv administered as single bolus dose measured at 24 hrs post dose by LC-MS/MS analysis; format: ADME, organism-based, Macaca fascicularis; conditions: in vivo, read-out: Drug metabolism; method in brief: as §1
[21] = Drug metabolism in cynomolgus monkey assessed as (-)-Lesinurad level in urine at 10 mg/kg, po administered as single dose via gavage measured at 24 hrs post dose by LC-MS/MS analysis; format: ADME, organism-based, Macaca fascicularis; conditions: in vivo, read-out: Drug metabolism; method in brief: as §1
[22] = Drug metabolism in cynomolgus monkey assessed as (+)-Lesinurad level in urine at 10 mg/kg, po administered as single dose via gavage measured at 24 hrs post dose by LC-MS/MS analysis; format: ADME, organism-based, Macaca fascicularis; conditions: in vivo, read-out: Drug metabolism; method in brief: as §1
[23] = Drug recovery in cynomolgus monkey urine at 10 mg/kg, po administered as single dose via gavage measured at 24 hrs post dose by LC-MS/MS analysis; format: ADME, organism-based, Macaca fascicularis; conditions: read-out: Drug recovery; method in brief: as §1
[24] = Drug recovery in cynomolgus monkey urine at 2 mg/kg, iv administered as single bolus dose measured at 24 hrs post dose by LC-MS/MS analysis; format: ADME, organism-based, Macaca fascicularis; conditions: read-out: Drug recovery; method in brief: as §1
[25] = (§2) AUC (0 to infinity) in cynomolgus monkey at 2 mg/kg, iv administered as single bolus dose by LC-MS/MS analysis; format: ADME, organism-based, Macaca fascicularis; parameters: dose 2 mg/kg, time infinity, route intravenous; conditions: in vivo
Cynomolgus monkey [26] = assay: as §2; format: ADME, organism-based, Macaca fascicularis; parameters: dose 2 mg/kg, time infinity, route intravenous; conditions: in vivo
[27] = Apparent plasma clearance in cynomolgus monkey at 2 mg/kg, iv administered as single bolus dose by LC-MS/MS analysis; format: ADME, organism-based, Macaca fascicularis; conditions: read-out: CL(app); method in brief: as §1
[28] = Drug level in cynomolgus monkey urine at 2 mg/kg, iv administered as single bolus dose measured at 24 hrs post dose by LC-MS/MS analysis; format: ADME, organism-based, Macaca fascicularis; conditions: read-out: Drug uptake; method in brief: as §1
Cynomolgus monkey [29] = assay: AUC (0 to infinity) in cynomolgus monkey at 10 mg/kg, po administered as single dose via gavage by LC-MS/MS analysis; format: ADME, organism-based, Macaca fascicularis; parameters: dose 10 mg/kg, route oral, time infinity; conditions: in vivo
[30] = Drug level in cynomolgus monkey urine at 10 mg/kg, po administered as single dose via gavage measured at 24 hrs post dose by LC-MS/MS analysis; format: ADME, organism-based, Macaca fascicularis; conditions: in vivo, read-out: Drug uptake; method in brief: as §1
CYP2C9 [31] = target: T1, CYP2C9; assay: (§3) Drug metabolism in human liver microsomes assessed as CYP2C9-mediated metabolism by measuring compound half life at 250 pmol/ml preincubated for 10 mins followed by NADPH addition measured after 10 mins by LC-MS/MS analysis; format: ADME; conditions: liver microsomes
Cytochrome P450 2C9 [32] = target: T2, Cytochrome P450 2C9; assay: as §3; format: ADME; conditions: microsomes, 10 min
Cytochrome P450 2C9 [33] = target: T2, Cytochrome P450 2C9; assay: Drug metabolism in human liver microsomes assessed as CYP2C9-mediated metabolism by measuring compound intrinsic clearance at 250 pmol/ml preincubated for 10 mins followed by NADPH addition measured after 10 mins by LC-MS/MS analysis; format: ADME
CYP2C9 [34] = target: T1, CYP2C9; assay: (§4) Drug metabolism in human liver microsomes assessed as CYP2C9-mediated metabolism by measuring parent compound remaining at 250 pmol/ml after 60 mins in presence of NADPH by LC-MS/MS analysis; format: ADME; conditions: liver microsomes, read-out: Stability
Cytochrome P450 2C9 [35] = target: T2, Cytochrome P450 2C9; assay: as §4; format: ADME; conditions: microsomes, 1 h
CYP2C9 [36] = target: T1, CYP2C9; assay: (§5) Drug metabolism in human liver microsomes assessed as CYP2C9-mediated metabolism by measuring parent compound remaining at 250 pmol/ml after 60 mins in absence of NADPH by LC-MS/MS analysis; format: ADME; conditions: liver microsomes, read-out: Stability
Cytochrome P450 2C9 [37] = target: T2, Cytochrome P450 2C9; assay: as §5; format: ADME; conditions: microsomes, 1 h
Cytochrome P450 2C9 [38] = target: T2, Cytochrome P450 2C9; assay: Drug metabolism in human liver microsomes assessed as CYP2C9-mediated mono-oxidative metabolite formation at 250 pmol/ml preincubated for 10 mins followed by NADPH addition measured after 10 mins by LC-MS/MS analysis; format: ADME; conditions: 0.25 µM

Sequence of Voltage-gated inwardly rectifying potassium channel KCNH2 (Q12809 whole entry): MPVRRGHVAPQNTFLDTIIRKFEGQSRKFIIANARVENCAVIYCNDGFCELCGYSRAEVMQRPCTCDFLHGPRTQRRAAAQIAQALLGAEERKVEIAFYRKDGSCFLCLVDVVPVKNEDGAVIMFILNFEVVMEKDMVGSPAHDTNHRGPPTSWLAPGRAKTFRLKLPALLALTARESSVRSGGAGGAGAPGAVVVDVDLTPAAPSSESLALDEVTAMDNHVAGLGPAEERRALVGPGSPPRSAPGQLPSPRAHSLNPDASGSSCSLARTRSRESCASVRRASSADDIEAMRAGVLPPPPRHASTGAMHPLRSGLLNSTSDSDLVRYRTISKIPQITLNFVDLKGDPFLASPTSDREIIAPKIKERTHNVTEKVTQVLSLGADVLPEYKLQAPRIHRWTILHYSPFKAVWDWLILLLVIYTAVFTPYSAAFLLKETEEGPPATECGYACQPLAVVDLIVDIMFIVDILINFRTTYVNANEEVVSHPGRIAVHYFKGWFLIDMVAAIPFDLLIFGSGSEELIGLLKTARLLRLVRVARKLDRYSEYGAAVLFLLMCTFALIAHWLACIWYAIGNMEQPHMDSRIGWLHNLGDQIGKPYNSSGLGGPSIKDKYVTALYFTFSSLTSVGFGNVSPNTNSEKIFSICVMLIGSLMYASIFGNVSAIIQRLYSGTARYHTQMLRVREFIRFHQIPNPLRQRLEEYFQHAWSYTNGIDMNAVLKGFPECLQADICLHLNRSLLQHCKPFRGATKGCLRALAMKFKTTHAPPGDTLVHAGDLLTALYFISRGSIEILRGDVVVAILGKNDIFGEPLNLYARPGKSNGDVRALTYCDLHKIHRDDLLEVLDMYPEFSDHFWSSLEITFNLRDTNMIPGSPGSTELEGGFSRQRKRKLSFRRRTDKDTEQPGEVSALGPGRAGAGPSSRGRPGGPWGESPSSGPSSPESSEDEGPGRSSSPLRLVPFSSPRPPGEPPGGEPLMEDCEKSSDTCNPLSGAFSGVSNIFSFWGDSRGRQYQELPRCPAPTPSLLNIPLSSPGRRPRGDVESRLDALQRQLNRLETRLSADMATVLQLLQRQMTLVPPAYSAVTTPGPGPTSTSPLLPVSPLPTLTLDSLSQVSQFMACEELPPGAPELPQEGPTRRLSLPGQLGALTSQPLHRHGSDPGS
Sequence of Cytochrome P450 3A4 (P08684 whole entry): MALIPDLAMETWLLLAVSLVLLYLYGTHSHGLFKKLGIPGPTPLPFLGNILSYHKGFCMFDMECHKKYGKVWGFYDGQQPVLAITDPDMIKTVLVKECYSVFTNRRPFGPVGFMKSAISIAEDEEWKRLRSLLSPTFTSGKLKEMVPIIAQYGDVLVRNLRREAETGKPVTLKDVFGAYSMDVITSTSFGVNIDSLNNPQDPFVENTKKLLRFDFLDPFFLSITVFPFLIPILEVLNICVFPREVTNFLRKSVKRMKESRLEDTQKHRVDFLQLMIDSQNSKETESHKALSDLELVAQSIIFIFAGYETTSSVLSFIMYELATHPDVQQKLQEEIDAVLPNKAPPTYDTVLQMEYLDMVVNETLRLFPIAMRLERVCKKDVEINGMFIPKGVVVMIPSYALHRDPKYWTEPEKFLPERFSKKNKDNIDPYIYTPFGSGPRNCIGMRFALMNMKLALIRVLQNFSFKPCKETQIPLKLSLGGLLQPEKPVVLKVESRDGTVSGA
Sequence of Cytochrome P450 2D6 (P10635 whole entry): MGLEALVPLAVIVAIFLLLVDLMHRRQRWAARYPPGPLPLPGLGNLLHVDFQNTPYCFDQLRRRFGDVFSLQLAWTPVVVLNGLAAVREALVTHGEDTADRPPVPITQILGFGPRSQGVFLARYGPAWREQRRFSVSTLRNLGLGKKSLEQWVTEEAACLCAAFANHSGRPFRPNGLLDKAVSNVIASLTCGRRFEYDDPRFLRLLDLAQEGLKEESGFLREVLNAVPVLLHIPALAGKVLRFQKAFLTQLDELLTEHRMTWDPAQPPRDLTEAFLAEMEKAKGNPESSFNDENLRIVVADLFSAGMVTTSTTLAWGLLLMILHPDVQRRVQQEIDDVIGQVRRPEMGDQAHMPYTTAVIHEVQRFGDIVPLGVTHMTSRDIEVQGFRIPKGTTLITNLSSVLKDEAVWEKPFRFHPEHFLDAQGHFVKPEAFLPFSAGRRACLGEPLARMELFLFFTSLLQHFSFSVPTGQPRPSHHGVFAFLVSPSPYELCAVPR
Sequence of Cytochrome P450 2C19 (P33261 whole entry): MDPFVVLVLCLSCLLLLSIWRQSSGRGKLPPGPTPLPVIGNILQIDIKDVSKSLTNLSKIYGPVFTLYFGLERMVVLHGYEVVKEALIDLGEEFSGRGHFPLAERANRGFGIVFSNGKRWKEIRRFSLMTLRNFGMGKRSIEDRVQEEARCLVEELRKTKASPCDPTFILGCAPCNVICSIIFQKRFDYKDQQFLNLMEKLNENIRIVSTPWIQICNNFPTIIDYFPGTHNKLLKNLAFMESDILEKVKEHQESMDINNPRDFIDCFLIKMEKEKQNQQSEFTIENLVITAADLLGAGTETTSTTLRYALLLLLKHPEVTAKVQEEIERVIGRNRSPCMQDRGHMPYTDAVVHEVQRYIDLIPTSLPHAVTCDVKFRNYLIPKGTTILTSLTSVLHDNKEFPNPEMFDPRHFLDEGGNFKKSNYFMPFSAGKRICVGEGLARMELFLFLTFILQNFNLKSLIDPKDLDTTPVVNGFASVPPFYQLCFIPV
T2 sequence (P11712 whole entry): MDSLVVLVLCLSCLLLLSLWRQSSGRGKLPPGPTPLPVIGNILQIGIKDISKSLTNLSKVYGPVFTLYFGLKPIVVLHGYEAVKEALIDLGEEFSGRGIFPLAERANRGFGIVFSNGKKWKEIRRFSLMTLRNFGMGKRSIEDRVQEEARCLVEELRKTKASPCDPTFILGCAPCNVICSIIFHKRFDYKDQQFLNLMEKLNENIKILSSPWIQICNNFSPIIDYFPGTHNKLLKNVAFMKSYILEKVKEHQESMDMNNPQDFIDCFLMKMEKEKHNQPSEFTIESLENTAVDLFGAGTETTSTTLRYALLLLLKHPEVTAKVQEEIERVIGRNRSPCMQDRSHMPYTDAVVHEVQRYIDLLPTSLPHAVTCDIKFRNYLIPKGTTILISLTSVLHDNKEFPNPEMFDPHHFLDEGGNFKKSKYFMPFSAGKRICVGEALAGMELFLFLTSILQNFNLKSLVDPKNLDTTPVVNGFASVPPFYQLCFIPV
T1 sequence (P11712 whole entry): as above

Work on O=C(O)Cc1ccccc1Nc1c(Cl)cccc1Cl [DICLOFENAC] yielded a half-life at 10 pmol/ml (CYP2C9 [1]) of 0.205 h, a CLint (Cytochrome P450 2C9 [2]) of 5.6 µL/min/pmol and a remaining at 1 h, 10 pmol/ml (CYP2C9 [3]) of 3.3%. For the same compound, the remaining at 1 h, 10 pmol/ml (CYP2C9 [4]) was 112%.

In the case of O=C(O)CSc1nnc(Br)n1-c1ccc(C2CC2)c2ccccc12 [LESINURAD], the IC50 [5] is reported as > 30 µM, the IC50 (Cytochrome P450 2D6) is reported as 32.6 µM and 92.1 µM and > 100 µM and the IC50 (Cytochrome P450 2C9 [6]) is reported as > 100 µM and 78.7 µM and 31.2 µM. The IC50 (Cytochrome P450 3A4) was 74.4 µM and 32.4 µM and 31 µM, the IC50 (Cytochrome P450 2C19) was 61.7 µM and 10.6 µM and 10.8 µM and the IC50 (Cytochrome P450 1A2) was 17.3 µM and 39.3 µM and 21.9 µM. The Stability [7] was “Stable”, the Stability [8] was “Stable” and the Stability [9] was “Stable”. The Stability [10] was “Stable”, the Stability (Plasma [11]) was “Stable” and the Stability (Plasma [12]) was “Stable”. For the same compound, the Papp A→B ([13]; MDCK-MDR1) was 1.34 ×10⁻⁶ cm/s, the Papp ([13]; mdck) was 1.29 ucm/s and 1.26 ucm/s and the Papp B→A ([14]; MDCK-MDR1) was 1.98 ×10⁻⁶ cm/s. The Papp ([14]; mdck) was 1.84 ucm/s and 1.62 ucm/s, the Drug metabolism (Plasma [15]) was “Metabolite_Notdetected” and the Drug metabolism (Plasma [16]) was “Metabolite_Notdetected”. The Drug metabolism (Plasma [17]) was “Metabolite_Notdetected”, the Drug metabolism (Plasma [18]) was “Metabolite_Notdetected” and the Drug metabolism [19] was 5.4 µM. It also gave a concentration [20] of 2.8 µM, a concentration [21] of 153 µM and a concentration [22] of 38 µM. The dose excreted at 24 h [23] was 20%, the dose excreted at 24 h [24] was 20% and the AUC(0-inf) [25] was 26.7 µM·h. For the same compound, the AUC (Cynomolgus monkey [26]) was 19.2 µM·h, the clearance [27] was 3.3 mL/min/kg and the concentration ([28]; in vivo, 24 h) was 15.7 µM. The concentration at 24 h ([28]; urine) was 16.3 µM, the AUC (Cynomolgus monkey [29]) was 83.9 µM·h and 37.3 µM·h and the concentration [30] was 120 µM and 47.8 µM. The half-life at 250 pmol/ml (CYP2C9 [31]) was 1.5 h, the t1/2 (Cytochrome P450 2C9 [32]) was > 2.42 h and the CLH (Cytochrome P450 2C9 [33]) was 0.04 µL/min/pmol and < 0.02 µL/min/pmol. The remaining at 1 h, 250 pmol/ml (CYP2C9 [34]) was 61.8%, the Stability (Cytochrome P450 2C9 [35]) was 74.9% and the remaining at 1 h, 250 pmol/ml (CYP2C9 [36]) was 110%. The Stability (Cytochrome P450 2C9 [37]) was 108.9% and the Drug metabolism (Cytochrome P450 2C9 [38]) was “Metabolite_Detected”.
